Results published in ChEMBL document CHEMBL4118104, “Design, Synthesis, and Evaluation of Orally Bioavailable Quinoline-Indole Derivatives as Innovative Multitarget-Directed Ligands: Promotion of Cell Proliferation in the Adult Murine Hippocampus for the Treatment of Alzheimer's Disease” (J Med Chem, 2018).
Activity calls are given as the source filed them. The calls are words filed in the database; no cut-off is given here.

Tests used:
[1] = target: Amyloid-beta precursor protein (Homo sapiens) (UniProt P05067); experiment: Induction of disaggregation of amyloid beta (1 to 42) (unknown origin) fibrils at compound to amyloid beta ratio of 1:1 after 48 hrs by thioflavin-T fluorescence assay relative to control
Chain of Amyloid-beta precursor protein (Homo sapiens) (P05067 whole entry): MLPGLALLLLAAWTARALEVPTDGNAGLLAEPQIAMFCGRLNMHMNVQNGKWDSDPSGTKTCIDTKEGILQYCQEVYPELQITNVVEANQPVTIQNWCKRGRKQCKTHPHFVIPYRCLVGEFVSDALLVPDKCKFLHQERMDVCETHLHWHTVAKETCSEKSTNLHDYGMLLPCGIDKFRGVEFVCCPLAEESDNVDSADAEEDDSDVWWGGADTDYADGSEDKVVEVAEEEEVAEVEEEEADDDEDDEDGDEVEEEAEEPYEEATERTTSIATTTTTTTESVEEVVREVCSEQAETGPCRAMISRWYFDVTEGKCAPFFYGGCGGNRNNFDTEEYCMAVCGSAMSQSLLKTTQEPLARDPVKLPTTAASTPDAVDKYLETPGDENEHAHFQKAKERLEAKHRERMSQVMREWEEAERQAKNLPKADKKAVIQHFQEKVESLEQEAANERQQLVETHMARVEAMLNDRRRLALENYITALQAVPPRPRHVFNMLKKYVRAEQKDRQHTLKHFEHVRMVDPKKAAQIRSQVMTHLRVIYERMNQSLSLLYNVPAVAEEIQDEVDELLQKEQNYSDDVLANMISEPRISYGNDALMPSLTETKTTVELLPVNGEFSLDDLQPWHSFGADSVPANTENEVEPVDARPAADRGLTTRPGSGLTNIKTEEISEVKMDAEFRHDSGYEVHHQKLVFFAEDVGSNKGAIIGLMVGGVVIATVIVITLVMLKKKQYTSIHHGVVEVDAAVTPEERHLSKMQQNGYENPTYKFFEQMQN
In short: (§1)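 Aβ1-42 at 25 µM with compound at 1:1 in 50 mM PBS, pH 7.4, 37 °C, read by ThT fluorescence or by TEM. Disaggregation was done on preformed aggregates. ThT data are mean ± SD of at least three experiments.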

PC-12 [2] = experiment: Induction of rat PC12 cell proliferation at 10 uM after 72 hrs by microscopic analysis; format: functional, cell-based
In short: (§2)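 Undifferentiated PC12 cells cultured 72 h with compound at 0.5–50 µM (images at 10 µM) or with NGF 50 ng/ml, then examined under a digital microscope.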

Mus musculus [3] = experiment: Cognition enhancement activity in double APP/PS1 transgenic Alzheimer's disease mouse model assessed as decrease in path searching behavior at 30 mg/kg/day, po for 80 days by Morris water maze test; format: functional, organism-based
In short: (§3)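 APP/PS1 double transgenic mice, six months old, gavaged 30 mg/kg/day in 0.5% CMC-Na for 80 days; vehicle mice and WT C57BL/6 received blank CMC-Na. Escape latency recorded daily over the training trials; n = 10, mean ± SD, two-way ANOVA.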

[4] = target: Amyloid-beta precursor protein (Homo sapiens) (UniProt P05067); experiment: Inhibition of amyloid beta (1 to 42) (unknown origin) self-induced aggregation at compound to amyloid beta ratio of 1:1 after 48 hrs by thioflavin-T fluorescence assay relative to control; conditions: concentration not given here; in short: as §1
Mus musculus [5] = experiment: Cognition enhancement activity in double APP/PS1 transgenic Alzheimer's disease mouse model assessed as increase in number of virtual platform crossing at 30 mg/kg/day, po for 80 days by Morris water maze test; format: functional, organism-based
In short: (§4)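 APP/PS1 mice, six months old, gavaged 30 mg/kg/day in 0.5% CMC-Na for 80 days. Probe trial was a single 90 s free swim with the platform absent; effective region is twice the platform diameter. n = 10, mean ± SD, two-way ANOVA.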

PC-12 [6] = experiment: Induction of rat PC12 cell proliferation at 0.5 to 50 uM after 72 hrs by microscopic analysis; format: functional, cell-based; in short: as §2
Mus musculus [7] = experiment: Cognition enhancement activity in double APP/PS1 transgenic Alzheimer's disease mouse model assessed as increase in number of effective region crossing at 30 mg/kg/day, po for 80 days by Morris water maze test; format: functional, organism-based; in short: as §4
Mus musculus [8] = experiment: Cognition enhancement activity in double APP/PS1 transgenic Alzheimer's disease mouse model assessed as decrease in escape latency at 30 mg/kg/day, po for 80 days by Morris water maze test; format: functional, organism-based; in short: as §3
PC-12 [9] = experiment: Induction of rat PC12 cell proliferation at 0.5 to 50 uM after 72 hrs in presence of ERK inhibitor U0126 by MTT assay; format: functional, cell-based
In short: (§5)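 PC12 cells treated with compound together with U0126 (ERK inhibitor, 1 µM) or SB203580 (p38 inhibitor, 1 µM); survival measured by MTT, expressed as percent of control, mean ± SD of at least three experiments.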

[10] = Inhibition of Cu2+ - induced amyloid beta (1 to 42) (unknown origin) aggregation assessed as small-sized nonfibrillar amorphos amyloid beta at compound/amyloid beta/Cu2+ ratio of 2:1:1 after 48 hrs by TEM analysis
In short: (§6)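 Chelator, Aβ1-42 (25 µM) and Cu2+ at 2:1:1 in HEPES/NaCl, pH 6.6, 37 °C; inhibition measured on fresh peptide and disaggregation on preformed Cu2+-Aβ aggregates. Read by ThT fluorescence (at least three experiments) or by TEM.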

[11] = Metal chelating activity assessed as compound-Zn2+ complex formation by measuring absorption spectrum at 50 uM after 30 mins by UV-Visible spectrophotometric analysis (reference value: 314 nm)
In short: (§7)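 Ligand 50 µM alone or with 50 µM CuSO4, ZnCl2, FeSO4 or FeCl3 in 20 mM HEPES, 150 mM NaCl, pH 7.4; UV-vis absorbance spectra recorded. For Cu2+, titration at room temperature with absorbance at 338 nm gave stoichiometry.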

[12] = target: Amyloid-beta precursor protein (Homo sapiens) (UniProt P05067); experiment: Induction of disaggregation of Cu2+ -associated amyloid beta (1 to 42) (unknown origin) fibrils at compound/amyloid beta/Cu2+ ratio of 2:1:1 after 48 hrs by thioflavin T-based fluorometric assay relative to control; in short: as §6
[13] = Metal chelating activity assessed as compound-Fe2+ complex formation by measuring absorption spectrum at 50 uM after 30 mins by UV-Visible spectrophotometric analysis (reference value: 314 nm); in short: as §7
[14] = target: Amyloid-beta precursor protein (Homo sapiens) (UniProt P05067); experiment: Induction of disaggregation of amyloid beta (1 to 42) (unknown origin) assessed as narrow aggregation at compound to amyloid beta ratio of 1:1 after 48 hrs by TEM analysis; in short: as §1
[15] = Metal chelating activity assessed as compound-Cu2+ complex formation by measuring absorption spectrum at 50 uM after 30 mins by UV-Visible spectrophotometric analysis (reference value: 314 nm); in short: as §7
[16] = Metal chelating activity assessed as compound-Cu2+ complex formation at 50 uM after 30 mins by mass spectrometry
[17] = Metal chelating activity assessed as compound-Fe3+ complex formation by measuring absorption spectrum at 50 uM after 30 mins by UV-Visible spectrophotometric analysis (reference value: 314 nm); in short: as §7
[18] = Induction of disaggregation of Cu2+ -associated amyloid beta (1 to 42) (unknown origin) fibrils assessed as small-sized nonfibrillar amorphos amyloid beta at compound/amyloid beta/Cu2+ ratio of 2:1:1 after 48 hrs by TEM analysis; in short: as §6
[19] = target: Amyloid-beta precursor protein (Homo sapiens) (UniProt P05067); experiment: Inhibition of amyloid beta (1 to 42) (unknown origin) self-induced aggregation assessed as reduction in unstructured aggregates at compound to amyloid beta ratio of 1:1 after 48 hrs by TEM analysis; in short: as §1
PC-12 [20] = experiment: Induction of rat PC12 cell proliferation at 0.5 to 50 uM after 72 hrs in presence of p38 inhibitor SB203580 by MTT assay; format: functional, cell-based; in short: as §5
[21] = Inhibition of Cu2+ - induced amyloid beta (1 to 42) (unknown origin) aggregation at compound/amyloid beta/Cu2+ ratio of 2:1:1 after 48 hrs by thioflavin T-based fluorometric assay relative to control; conditions: concentration not given here; in short: as §6
[22] = target: Amyloid-beta precursor protein (Homo sapiens) (UniProt P05067); experiment: Induction of disaggregation of amyloid beta (1 to 42) (unknown origin) assessed as shorter aggregation at compound to amyloid beta ratio of 1:1 after 48 hrs by TEM analysis; in short: as §1
[23] = target: Amyloid-beta precursor protein (Homo sapiens) (UniProt P05067); experiment: Inhibition of amyloid beta (1 to 42) (unknown origin) self-induced aggregation assessed as less dense fibrils at compound to amyloid beta ratio of 1:1 after 48 hrs by TEM analysis; in short: as §1
[24] = target: Amyloid-beta precursor protein (Homo sapiens) (UniProt P05067); experiment: Inhibition of amyloid beta (1 to 42) (unknown origin) self-induced aggregation assessed as thinner fibrils at compound to amyloid beta ratio of 1:1 after 48 hrs by TEM analysis; in short: as §1
Mus musculus [25] = experiment: Induction of cell proliferation in C57BL/6 mouse hippocampal neurons in DG region assessed as BrdU-incorporation at 30 mg/kg, po administered via gavage for 7 days by immunohistochemical analysis (reference value: 2.2%); format: functional
In short: (§8)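 C57BL/6 mice, 12 weeks old, n = 6, individually housed beforehand without wheels. Compound gavaged 30 mg/kg/day for 7 days with daily IP BrdU 50 mg/kg; BrdU+ cells counted by immunohistochemistry per hippocampal volume; two-way ANOVA.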

Mus musculus [26] = experiment: Induction of cell proliferation in C57BL/6 mouse hippocampal neurons in CA2 region assessed as BrdU-incorporation at 0.5 uL/hr, icv for 7 days by immunohistochemical analysis (reference value: 2.4%); format: functional
SH-SY5Y = experiment: Neuroprotective activity against t-BuOOH-induced oxidative stress in human SH-SY5Y cells assessed as inhibition ROS accumulation pre-incubated for 24 hrs before t-BuOOH challnge for 30 mins by DCFH-DA probe based fluorescence assay; format: functional, cell-based
In short: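 SH-SY5Y cells; test agents at 1–0.01 µM, oxidative stress induced by tert-butyl hydroperoxide; intracellular ROS read by DCFH-DA fluorescence; at least three independent experiments in sextuplicate; EC50 derived.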

Mus musculus [27] = experiment: Induction of cell proliferation in C57BL/6 mouse hippocampal neurons in CA3 region assessed as BrdU-incorporation at 30 mg/kg, po administered via gavage for 7 days by immunohistochemical analysis (reference value: 1.5%); format: functional; in short: as §8
Mus musculus [28] = experiment: Induction of cell proliferation in C57BL/6 mouse hippocampal neurons in CA1 region assessed as BrdU-incorporation at 30 mg/kg, po administered via gavage for 7 days by immunohistochemical analysis (reference value: 2.3%); format: functional; in short: as §8
Mus musculus [29] = experiment: Induction of cell proliferation in C57BL/6 mouse hippocampal neurons in CA3 region assessed as BrdU-incorporation at 0.5 uL/hr, icv for 7 days by immunohistochemical analysis (reference value: 1.4%); format: functional
[30] = Antioxidant activity assessed as AAPH radical scavenging activity by measuring trolox equivalent at 10 to 20 uM preincubated for 10 mins followed by AAPH addition measured every min for 120 mins in presence of clioquinol by ORAC-FL assay; format: functional
In short: (§9)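 ORAC-FL: compound at 10 µM (or 20 µM) in 75 mM phosphate pH 7.4 with fluorescein (70 nM final), preincubated 10 min at 37 °C, then AAPH added. Fluorescence (ex 485/em 520) read each minute for 120 min. Net AUC converted to Trolox equivalents via a 10–100 µM Trolox curve; three independent experiments.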

Mus musculus [31] = experiment: Induction of cell proliferation in C57BL/6 mouse hippocampal neurons in CA1 region assessed as BrdU-incorporation at 0.5 uL/hr, icv for 7 days by immunohistochemical analysis (reference value: 3.2%); format: functional
Mus musculus [32] = experiment: Induction of cell proliferation in C57BL/6 mouse hippocampal neurons in DG region assessed as BrdU-incorporation at 0.5 uL/hr, icv for 7 days by immunohistochemical analysis (reference value: 7.8%); format: functional
Mus musculus [33] = experiment: Induction of cell proliferation in C57BL/6 mouse hippocampal neurons in CA2 region assessed as BrdU-incorporation at 30 mg/kg, po administered via gavage for 7 days by immunohistochemical analysis (reference value: 2.4%); format: functional; in short: as §8
[34] = target: Amyloid-beta precursor protein (Homo sapiens) (UniProt P05067); experiment: Inhibition of amyloid beta (1 to 42) (unknown origin) self-induced aggregation at 5 uM after 48 hrs in presence of clioquinol by thioflavin-T fluorescence assay relative to control
In short: (§10)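 ThT assay of Aβ1-42 self-aggregation: Aβ1-42 25 µM with inhibitor 5 µM (5:1); three independent experiments, each in triplicate.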

[35] = target: Amyloid-beta precursor protein (Homo sapiens) (UniProt P05067); experiment: Inhibition of amyloid beta (1 to 42) (unknown origin) self-induced aggregation at 5 uM after 48 hrs in presence of melatonin by thioflavin-T fluorescence assay relative to control; in short: as §10
[36] = Antioxidant activity assessed as AAPH radical scavenging activity by measuring trolox equivalent at 10 to 20 uM preincubated for 10 mins followed by AAPH addition measured every min for 120 mins in presence of melatonin by ORAC-FL assay; format: functional; in short: as §9

Row | SMILES | Activity [1] [%] | Activity (PC-12 [2]) | Activity (Mus musculus [3]) | inhibition [4] [%] | Activity (Mus musculus [5]) | Activity (PC-12 [6]) | Activity (Mus musculus [7]) | Activity (Mus musculus [8]) | inhibition [10] | Activity [12] [%] | Activity [18] | inhibition [21] [%] | EC50 (SH-SY5Y) [nM] | other results
1 | Oc1c(Cl)cc(Cl)c2ccc(-c3cc4cc5c(cc4[nH]3)OCO5)nc12 | 48.5 to 72.7 | Active | Active | 48.6 to 71.6 | Active | Active | Active | Active |  |  |  |  |  | 
2 | Oc1ccc2[nH]c(-c3ccc4c(Cl)cc(Cl)c(O)c4n3)cc2c1 | 48.5 to 72.7 | Active | Active | 48.6 to 71.6 | Active | Active | Active | Active | Active | 83.3 | Active | 85.8 |  | Activity (PC-12 [9]): inactive; Activity [11]: 309 nm; Activity [13]: 324 nm; Activity [14]: Active; Activity [15]: 338 nm; Activity [16]: Active; Activity [17]: 309 nm; inhibition [19]: Active; Activity (PC-12 [20]): inactive; Activity [22]: Active; inhibition [23]: Active; inhibition [24]: Active
3 | COc1ccc2[nH]cc(CCNC(C)=O)c2c1 [MELATONIN] | 44.3 |  |  | 49.1 |  |  |  |  | inactive | 24 | inactive | 47.8 | > 1000 | Activity (Mus musculus [25]): 9.4%; Activity (Mus musculus [26]): 2.1%; Activity (Mus musculus [27]): 1.5%; Activity (Mus musculus [28]): 3.2%; Activity (Mus musculus [29]): 1.2%; Activity (umolequiv/umol) [30]: 2.9; Activity (Mus musculus [31]): 2.7%; Activity (Mus musculus [32]): 27.4%; Activity (Mus musculus [33]): 1.6%; inhibition [34]: 22.5%
4 | Oc1c(I)cc(Cl)c2cccnc12 [CLIOQUINOL] |  |  |  |  |  |  |  |  |  |  |  |  | > 1000 | inhibition [35]: 22.5%; Activity (umolequiv/umol) [36]: 2.9
